pIC50: −log10 of the molar value.
Experiments:
Mus musculus [1] = assay: Compound was evaluated in vivo for antitumor activity utilizing the murine P388 leukemia system in B6D2F1 male mice; Curative; assay type: functional, organism-based
Outline: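 Murine P388 leukemia in B6D2F1 male mice; 10⁶ tumor cells inoculated ip on day 0; drug given ip once daily on days 1–4, largely per standard NCI protocols. Outcome is percent increase in life span versus untreated controls, at highest nontoxic dose; experiment ended day 60.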

Nucleic Acid = assay: (§1) Compound was tested in vitro for ability to bind with double helical calf thymus DNA was determined spectrophotometrically at 480 nmby spectral shift method and the value expressed as the ratio A/Ao; assay type: nucleic-acid assay; details: Bos taurus
Outline: (§2)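 Calf thymus double-helical DNA in pH 7.0 Tris buffer, drug/DNA molar ratio 0.1. Absorbance at 480 nm measured for drug alone (A₀) and after mixing with DNA (A), reported as A/A₀ (spectral shift method).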

[2] = Time for esterases in unfractionated mouse serum to reduce the concentration due to thio ester deacylation; assay type: ADME
Outline: (§3)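 Drug incubated at 37 °C in pH 7.0 carbonate buffer containing 1% unfractionated mouse serum, pooled from 10 animals and stored at -70 °C. Loss of parent compound followed by HPLC; T1/2 is time for the initial concentration to fall by 50% through thio ester deacylation.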

P388 = assay: (§4) Compound was evaluated in vivo for antitumor activity utilizing the murine P388 leukemia system in B6D2F1 male mice.; assay type: functional, Mus musculus
Outline: (§5)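 B6D2F1 male mice were inoculated ip on day 0 with 10⁶ P388 leukemia cells. Drug was given ip once daily on days 1–4, broadly following standard NCI protocols. Activity was read as percent increase in life span relative to untreated controls, reported at the highest nontoxic dose. The experiment was terminated on day 60.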

CCRF-CEM = assay: In vitro growth-inhibition assay utilizing CCRF-CEM cells, a lymphoblastic leukemic line of human origin; assay type: functional; details: read-out: ID50 (the source's name)
Outline: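 Human CCRF-CEM lymphoblastic leukemia cells in continuous suspension culture, exposed continuously to drug for 48 h. ID₅₀ is the concentration giving 50% reduction in growth versus untreated control cultures.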

Mus musculus [3] = assay: as §4; assay type: functional; outline: as §5
[4] = T 1/2 value indicates the time required for the initial concentration of compound to be reduced by 50%,; assay type: ADME; outline: as §3
[5] = as §1; outline: as §2
[6] = Time for esterases in unfractionated mouse serum to reduce the concentration due to thio ester deacylation; 10 % hydrolysis at 60 mins; assay type: ADME; outline: as §3

half-life [4] [min]	Ratio [5]	half-life [6] [min]	SMILES	ILS (Mus musculus [1])	Ratio (Nucleic Acid)	half-life [2] [min]	Optimal dose (P388) [mg/kg]	pIC50 (CCRF-CEM)	ILS (Mus musculus [3]) [%]
			CCCCC(=O)OCC(=O)[C@]1(O)Cc2c(O)c3c(c(O)c2[C@@H](OC2CC(NC(=O)C(F)(F)F)C(O)C(C)O2)C1)C(=O)c1c(OC)cccc1C3=O (stereo partly specified)	Curative	0.6	10	50	6.62	
			CCCCC(=O)SCC(=O)[C@]1(O)Cc2c(O)c3c(c(O)c2[C@@H](OC2CC(N)C(O)C(C)O2)C1)C(=O)c1c(OC)cccc1C3=O (stereo partly specified)		0.65	8	10	6.35	130
			COc1cccc2c1C(=O)c1c(O)c3c(c(O)c1C2=O)C[C@@](O)(C(=O)CSC(C)=O)C[C@@H]3OC1CC(N)C(O)C(C)O1 (stereo partly specified)		0.61	6	25	6.05	220
			CCCCC(=O)SCC(=O)[C@]1(O)Cc2c(O)c3c(c(O)c2[C@@H](OC2CC(NC(=O)C(F)(F)F)C(O)C(C)O2)C1)C(=O)c1c(OC)cccc1C3=O (stereo partly specified)			22		< 5.30	
			COc1cccc2c1C(=O)c1c(O)c3c(c(O)c1C2=O)C[C@@](O)(C(=O)CSC(=O)c1ccccc1)C[C@@H]3OC1CC(N)C(O)C(C)O1 (stereo partly specified)		0.65	8	10	5.64	140
80	0.99		CCC(=O)SCC(=O)[C@]1(O)Cc2c(O)c3c(c(O)c2[C@@H](OC2CC(NC(=O)C(F)(F)F)C(O)C(C)O2)C1)C(=O)c1c(OC)cccc1C3=O (stereo partly specified)					5.55	
			CCCC(=O)SCC(=O)[C@]1(O)Cc2c(O)c3c(c(O)c2[C@@H](OC2CC(NC(=O)C(F)(F)F)C(O)C(C)O2)C1)C(=O)c1c(OC)cccc1C3=O (stereo partly specified)			42		< 5.30	
		> 60	COc1cccc2c1C(=O)c1c(O)c3c(c(O)c1C2=O)C[C@@](O)(C(=O)CSC(=O)c1ccccc1)C[C@@H]3OC1CC(NC(=O)C(F)(F)F)C(O)C(C)O1 (stereo partly specified)		0.98			5.42	
			CCCC(=O)SCC(=O)[C@]1(O)Cc2c(O)c3c(c(O)c2[C@@H](OC2CC(N)C(O)C(C)O2)C1)C(=O)c1c(OC)cccc1C3=O (stereo partly specified)		0.63	10	10	6.25	90
			CCC(=O)SCC(=O)[C@]1(O)Cc2c(O)c3c(c(O)c2[C@@H](OC2CC(N)C(O)C(C)O2)C1)C(=O)c1c(OC)cccc1C3=O (stereo partly specified)		0.61	5	20	6.14	80
			COc1cccc2c1C(=O)c1c(O)c3c(c(O)c1C2=O)C[C@@](O)(C(=O)CSC(C)=O)C[C@@H]3OC1CC(NC(=O)C(F)(F)F)C(O)C(C)O1 (stereo partly specified)			18		< 5.30	
			COc1cccc2c1C(=O)c1c(O)c3c(c(O)c1C2=O)C[C@@](O)(C(=O)CO)C[C@@H]3O[C@H]1C[C@H](N)[C@H](O)[C@H](C)O1 [DOXORUBICIN]		0.96		3	7.22	157

Reference: ChEMBL document CHEMBL1123530, “Adriamycin analogues. Preparation and biological evaluation of some thio ester analogues of adriamycin and N-(trifluoroacetyl)adriamycin 14-valerate” (J Med Chem, 1986)
